Article PMC4197414 (Scientific Reports, 2014)
Non-standard residues stand in square brackets, D forms with d. Nap = naphthalene (naphthaline) capping group; Lys(Me3) = C[N+](C)(C)CCCC[C@H](N)C(=O)O; Ada = adamantane cap

Assays:
[1] = Transmission electron microscopy; assay type: physicochemical; conditions: TEM, PBS; for morphology after self-assembly: pH = 7.4, above CMC, samples prepared at 25°C, uranyl acetate stain
Method in brief: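 Samples were prepared in PBS at 25°C and applied to carbon-coated copper grids. Excess liquid was blotted with filter paper, and samples were negatively stained with uranyl acetate. Grids were dried overnight in a desiccator and imaged at 200 kV.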

[2] = test system: C-LytA (C-terminal moiety of the pneumococcal cell-wall amidase LytA); assay: Isothermal titration calorimetry; assay type: binding, Streptococcus pneumoniae; conditions: ITC; in words, as compared to Fmoc-K' itself
Method in brief: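 Recombinant C-LytA was expressed in E. coli BL21(DE3), induced with 0.3 mM IPTG at 16°C for 16–18 h, purified on Q Sepharose, eluted with 2% choline, and dialysed into PBS to remove choline. It was a dimer by gel filtration and ultracentrifugation. ITC was run in PBS at 16°C with ligand at pH 7.4, both solutions degassed by centrifugation. Ligand was titrated into the protein cell (0.4 μL, then 19 × 2 μL injections, 120 s apart, stirred at 1000 rpm). Ka came from a one- or two-site binding fit.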

[3] = pH = 7.4, 1.25 mmol/L, 1.08 wt% (Figure 2 legend)

Substance	average diameter of nanoparticles ([1]; pH = 7.4, 1.09 wt%)	morphology after self-assembly [1]	association constant (Ka) with C-LytA compared to Fmoc-K' [2]	length of nanofibers [1, 3]	width of nanofibers [1, 3]
AdaGFFYKKK'-NH2 (Ada-GFFYKK[Lys(Me3)]-NH2) [Compound 1]	around 153 nm	nanoparticle morphology	far higher association constant	–	–
NapGFFYKKK'-NH2 (Nap-GFFYKK[Lys(Me3)]-NH2) [Compound 2]	–	uniform nanofibers	far higher association constant	several microns	around 75 nm
